Compound activity: PubChem BioAssay, The Scripps Research Institute Molecular Screening Center
A selection: hits, their analogues and other compounds. The true share with any hit is near 1.9%.
M5 ag: human M5 muscarinic receptor agonists, primary screen, CHO-K1 cells, Fluo-8 calcium fluorescence | Muscarinic acetylcholine receptor M5 (Homo sapiens), P08912 | activation, % at 3 µM | CHO-K1 hM5 cells; 0% DMSO wells, 100% maximal acetylcholine response | actives 0.19% (n = 360,000) | AID 624037, 2012;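 active = activation above the run's mean over test compounds plus 3 SD, cut at about 23% in these data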;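 note: signal is peak over basal fluorescence ratio across the kinetic read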
Target sequence (P08912 whole entry, looked up): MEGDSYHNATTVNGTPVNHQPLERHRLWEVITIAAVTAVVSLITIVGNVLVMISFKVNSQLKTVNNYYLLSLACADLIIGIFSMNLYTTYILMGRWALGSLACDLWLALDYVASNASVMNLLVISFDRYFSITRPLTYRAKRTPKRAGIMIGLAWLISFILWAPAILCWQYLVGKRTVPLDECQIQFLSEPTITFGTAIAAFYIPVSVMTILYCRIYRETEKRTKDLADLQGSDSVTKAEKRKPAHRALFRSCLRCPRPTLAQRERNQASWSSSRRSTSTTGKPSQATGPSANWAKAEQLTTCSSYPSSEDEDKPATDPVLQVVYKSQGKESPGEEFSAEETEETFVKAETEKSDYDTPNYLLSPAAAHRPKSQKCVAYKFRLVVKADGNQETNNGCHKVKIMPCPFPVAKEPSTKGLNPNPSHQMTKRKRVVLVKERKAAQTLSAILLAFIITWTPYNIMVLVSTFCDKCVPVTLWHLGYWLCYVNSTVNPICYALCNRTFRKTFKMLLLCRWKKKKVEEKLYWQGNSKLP
CHRM4 antagonist: human M4 muscarinic receptor antagonists, primary screen, CHO cells, Fluo-8 calcium fluorescence; actives 0.73% (n = 360,000); AID 624125, 2012; inhibition, % at 3 µM; CHO-hM4 cells, ACh EC80;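 active = inhibition above its plate's cutoff, the mean inhibition of sample wells plus 3 SD, cut at about 27% in these data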
M5 antag: human M5 muscarinic receptor antagonists, primary screen, CHO cells, Fluo-8 calcium fluorescence. Muscarinic acetylcholine receptor M5 (Homo sapiens), P08912. CHO-hM5 cells, ACh EC80. inhibition, % at 3 µM. actives 0.59% (n = 360,000). AID 624040, 2012;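 active = inhibition above a per-plate cutoff, the mean of that plate's test compounds plus 3 SD, cut at about 27% in these data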
M5 PAM: human M5 muscarinic receptor positive allosteric modulators, primary screen, CHO-K1 cells, Fluo-8 calcium fluorescence; CHO-K1 hM5, ACh EC20 PAM; 0% = ACh EC20, 100% = ACh EC100; actives 0.3% (n = 360,000); activation, % at 3 µM; AID 624038, 2012; Muscarinic acetylcholine receptor M5 (Homo sapiens), P08912;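 active = activation above the run cutoff, the mean activation of all test compounds plus 3 SD, cut at about 18% in these data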
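system = human M5 receptor in CHO-K1 cells | reagent = EC20 acetylcholine as agonist stimulus | compound dosing = single-point, 3 µM nominal | incubation = Fluo-8 loading 80 min at 37 °C plus 30 min room temperature | detection = Fluo-8 calcium dye fluorescence, kinetic read | benchmarks = low control EC20 acetylcholine (0%), high control EC100 acetylcholine (100%)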
M4 ag: human M4 muscarinic receptor agonists, primary screen, CHO-K1 cells, Fluo-8 calcium fluorescence; Muscarinic acetylcholine receptor M4 (Homo sapiens), P08173; actives 0.14% (n = 360,000); activation, % at 3 µM; CHO-K1 hM4/Gqi5; vehicle 0%, full acetylcholine response 100%;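 active = activation above the run mean over all test wells plus 3 SD, cut at about 32% in these data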;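 note: peak over basal fluorescence ratio per well then scaled between controls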
M4 PAM: human M4 muscarinic receptor positive allosteric modulators, primary screen, CHO-K1 cells, Fluo-8 calcium fluorescence; Muscarinic acetylcholine receptor M4 (Homo sapiens), P08173; CHO-K1 hM4/Gqi5, ACh EC20; 0% = ACh EC20, 100% = maximal ACh; activation, % at 3 µM; actives 0.4% (n = 360,000); AID 624126, 2012;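 active = activation above its plate's cutoff, the mean activation of sample wells plus 3 SD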
Each line names hits and unclear results; the compound was inactive in the other large screens.

C#CCOCCOCCOCCNc1nc(N2CCN(C(=O)[C@H](CCC(=O)O)n3cc([C@@H](N)CCCCN)nn3)CC2)nc(N2CCN(C(=O)[C@H](CCCCN)n3cc([C@@H](N)CC(N)=O)nn3)CC2)n1	none
Cc1cccc(N(O)C(=O)Nc2cccc(Cl)c2)c1	none
CC(C)[C@@H](CO)NS(=O)(=O)c1ccc(Br)cc1F	none
CCOC(=O)c1c(C)nc2sc3c(=O)n(-c4ccc(C)cc4)cnc3c2c1-c1ccc(OC)cc1	none
COc1cccc(NC(=S)NNC(=O)c2c([N+](=O)[O-])c(C)nn2C)c1	M4 PAM 34
CC(C)(C)n1nnnc1C(c1cccs1)N(Cc1cccnc1)Cc1ccco1 (stereo unspecified)	M5 antag 70.0
O=C1O[C@H]([C@@H](O)CO)C(O)=C1O	M5 ag 70
COc1cc(NS(=O)(=O)c2ccc(C)cc2)c2ncccc2c1	none
CC(Sc1nnc(-c2cccs2)n1-c1ccccc1)C(=O)NCc1ccco1 (stereo unspecified)	none
NCC1CCC(C(=O)Oc2ccc(CCC(=O)O)cc2)CC1 (stereo unspecified)	M5 ag 24
CCC(=O)c1ccccc1OCCCN1CCC(Cc2ccccc2)CC1	CHRM4 antagonist 42
Cc1cccc(C(=O)NC(=S)NNC(=O)c2ccccc2Cl)c1	M5 ag 46.0, M4 ag 39.8
CC(O)(C#CCN1CCOCC1)c1ccccc1 (stereo unspecified)	none
CCNC(=O)C1(C)CCN(C(=O)c2cccc(Cl)c2)C1 (stereo unspecified)	none
COc1ccc(Cl)cc1NS(=O)(=O)c1cccc(C(=O)NC2CCN(Cc3ccccc3)CC2)c1	CHRM4 antagonist 31.9
NS(=O)(=O)c1ccc(NS(=O)(=O)c2ccc(NC(=O)c3ccc(-c4ccccc4)cc3)cc2)cc1	M5 ag 27
CCc1nnc(NC(=O)c2ccc(S(=O)(=O)N(CC)Cc3ccccc3)cc2)o1	none
CC1CCCN(c2ccc(C(=O)OCC(=O)N3c4ccccc4Sc4ccccc43)cc2[N+](=O)[O-])C1 (stereo unspecified)	CHRM4 antagonist 30
Cc1ccc(S(=O)(=O)N(C)C[C@@H]2OCc3cnnn3CCCC(=O)N([C@@H](C)CO)C[C@H]2C)cc1	none
COc1ccc(C=O)cc1Cn1c(C)cc(C)c(C#N)c1=O	none
Nc1nc2c(ncn2[C@@H]2O[C@H](CNS(=O)(=O)c3cccnc3)[C@@H](O)[C@H]2O)c(=O)[nH]1	none
CC(=O)/C=C1/C(=O)Nc2ccccc21	M5 antag 28
CNC(=O)C(=O)Nc1nc(C23CC4CC(CC(C4)C2)C3)cs1	M5 PAM 19
O=C(Nc1nnc([C@H]2C[C@H](O)[C@@H](CO)O2)s1)c1cccc(Oc2ccccc2)c1	none
O=C(CN1CCN(c2ccccn2)CC1)N1c2ccccc2Sc2ccc(C(F)(F)F)cc21	none
COc1cc2sc(C)nc2c2sccc12	M4 PAM 18.2
NCCCCCc1nnc(SC/C=C/c2ccccc2)o1	CHRM4 antagonist 38
CCc1noc(C)c1C(=O)OCC(=O)NCc1ccc(Cl)cc1	none
OCC[C@@H]1C[C@@H](O)[C@H](O)[C@]2(CCc3ccccc3O2)O1	none
Cc1ccc(NC(=O)c2nc(S(=O)(=O)Cc3ccccc3C)ncc2Cl)cc1C	CHRM4 antagonist 36
CC(C)Cc1ccc(C(C)C(=O)Nc2ccc(O)cc2)cc1 (stereo unspecified)	M5 ag 44, CHRM4 antagonist 34, M5 antag 27, M4 ag 79
Cc1cc(N2CCCC2=O)cc(C)c1S(=O)(=O)NCCOc1ccc(C(C)(C)C)cc1	CHRM4 antagonist 28, M5 antag 33
CCOC(=O)c1c(-c2ccc(C)o2)csc1NC(=O)CSc1nnnn1-c1ccccc1	CHRM4 antagonist 30
CC(C)Cc1ccc(C(C)CC2=CCC(CN(C)C)C2=O)cc1 (stereo unspecified)	none
CC(=O)Nc1ccc(Nc2ncnc3c2cnn3-c2cccc(C)c2)cc1	none
CCC1([N+](=O)[O-])COC(c2ccc(Cl)cc2)OC1 (stereo unspecified)	M4 PAM 27.0
Cc1cccc(C(=O)NC(=S)NNC(=O)Cc2ccccc2)c1	none
S=C1N(c2ccccc2)C(c2ccc(Br)cc2)N2CCCN12 (stereo unspecified)	CHRM4 antagonist 78.7, M5 antag 38.1
CNc1ccc(Br)cc(C(=O)/C=C/c2ccc(OC)cc2OC)c1=O	none
O=c1[nH][nH]c2c1[C@@H](c1ccc(F)cc1)O[C@H](CCOCc1ccccc1)C2	none
CCOC1=C2[C@@H](CN(S(=O)(=O)c3ccccc3C)[C@H]2c2ccc(Cl)cc2)[C@H]2C(=O)N(c3ccccc3)C(=O)[C@H]2C1	none
Fc1ccc(COc2ccc(Cl)cc2/C=N/Nc2nc(N3CCCC3)nc(N3CCCC3)n2)cc1	M4 ag 34.1
O=C(CN1CCCC1)N1c2ccccc2C=Cc2ccccc21	CHRM4 antagonist 51, M5 antag 49
O=S(=O)(Nc1nc2ccccc2nc1NCCO)c1cccc(Cl)c1	CHRM4 antagonist 29
CC1(C)C[C@H]2C3=CCC4[C@@]5(C)CC[C@H](O[C@@H]6O[C@H](C(=O)O)[C@@H](O)[C@H](O)[C@H]6O)[C@@](C)(CO)C5CC[C@@]4(C)[C@]3(C)C[C@H](O)[C@@]2(CO)[C@@H](O)[C@@H]1O (stereo partly specified)	none
CC1(c2ccc(OC(F)F)cc2)NC(=O)N(CC(=O)Nc2ccc(OC(F)F)cc2)C1=O (stereo unspecified)	M5 ag 27, M4 ag 38
CNC(=O)OCc1ncn(-c2ccccc2)c1COC(=O)NC	none
CC(=O)Nc1ccc(S(=O)(=O)NCc2ccc(C(=O)NCCN(C)Cc3ccccc3)cc2)cc1	none
Cc1onc(-c2c(F)cccc2Cl)c1C(=O)NC1CC1	none
CCN(CC(=O)Nc1ccc(OC)cc1)C(=O)CN1C(=O)NC(C)(c2ccc3ccccc3c2)C1=O (stereo unspecified)	M5 antag 32
O=C(Cn1cnc2c(nnn2Cc2ccccc2)c1=O)c1ccccc1	M4 PAM 18
O=C(Nc1ccc(F)cc1)Nc1ccc(N2CCCC2)c(S(=O)(=O)Nc2ccccc2Cl)c1	M5 antag 29
CCN(CC)c1ccc(S(=O)(=O)N2CCOCC2)cc1NC(=O)COC(=O)/C=C/c1ccc(C)o1	M5 antag 31.1
Cc1ccc(C)c(C(C)NC(=S)NCc2ccc(F)cc2)c1 (stereo unspecified)	none
Cc1cc2cc(CNC(=O)c3ccc(S(=O)(=O)N4CCCCC4)cc3)ccc2n1C	none
OC[C@H]1O[C@@H](c2nc(-c3ccc4[nH]ccc4c3)no2)[C@H](O)[C@@H](O)[C@H]1O	M4 PAM 16
Cc1cc(O)c(-c2cc(C(=O)Nc3ccc(S(=O)(=O)N4CCOCC4)cc3)[nH]n2)cc1C	none
